Source: ChEMBL document CHEMBL1121608, “Modification of the 5' position of purine nucleosides. 2. Synthesis and some cardiovascular properties of adenosine-5'-(N-substituted)carboxamides” (J Med Chem, 1980)

Assays:
[1] = test system: Canis familiaris; assay: Tested for the percent increase in aortic blood pressure (BP) in open chest anesthetized dog at intravenous dosage of 0.10 mg/kg; assay type: functional, Canis lupus familiaris, Artery; conditions: dose 0.1 mg/kg
Outline: (§1)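 Open-chest anesthetized dogs, compound given iv at the stated dose. Aortic blood pressure is reported as the change from the control (pre-dose) value. Other set-up follows the group's earlier cardiovascular protocol.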

[2] = test system: Canis familiaris; assay: Total time in minutes elapsed from the initiation of the change until return to the pretest value of oxygen partial pressure in coronary sinus of anesthetized dog at intravenous dosage of 0.1 mg/kg; assay type: functional, Canis lupus familiaris
[3] = test system: Canis familiaris; assay: Total time in minutes elapsed from the initiation of the change until return to the pretest value of blood pressure in coronary sinus of anesthetized dog at intravenous dosage of 0.1 mg/kg; assay type: functional, Canis lupus familiaris
[4] = test system: Canis familiaris; assay: Total time in minutes elapsed from the initiation of the change until return to the pretest value of heart rate in coronary sinus of anesthetized dog at intravenous dosage of 0.1 mg/kg; assay type: functional, Canis lupus familiaris
[5] = test system: Canis familiaris; assay: tested for the percent increase in heart rate (HR) in open chest anesthetized dog at intravenous dosage of 0.10 mg/kg; assay type: functional, Canis lupus familiaris; conditions: dose 0.1 mg/kg
[6] = test system: Canis familiaris; assay: tested for percent increase in coronary sinus partial pressure of oxygen (PO2) in open chest anesthetized dog at intravenous dosage of 0.10 mg/kg; assay type: functional, Canis lupus familiaris; conditions: dose 0.1 mg/kg
[7] = test system: Canis familiaris; assay: Total time in minutes elapsed from the initiation of the change until return to the pretest value of heart rate in coronary sinus of anesthetized dog at intravenous dosage of 1 mg/kg; assay type: functional, Canis lupus familiaris
[8] = test system: Canis familiaris; assay: Total time in minutes elapsed from the initiation of the change until return to the pretest value of oxygen partial pressure in coronary sinus of anesthetized dog at intravenous dosage of 0.10 mg/kg; assay type: functional, Canis lupus familiaris; conditions: dose 0.1 mg/kg
[9] = test system: Canis familiaris; assay: Tested for the percent increase in aortic blood pressure (BP) in open chest anesthetized dog at intravenous dosage of 0.01 mg/kg; assay type: functional, Canis lupus familiaris, Artery; outline: as §1
[10] = test system: Canis familiaris; assay: Tested for the percent increase in coronary sinus partial pressure of oxygen (PO2) in open chest anesthetized dog at intravenous dosage of 1.00 mg/kg; assay type: functional, Canis lupus familiaris
[11] = test system: Canis familiaris; assay: Total time in minutes elapsed from the initiation of the change until return to the pretest value of blood pressure in coronary sinus of anesthetized dog at intravenous dosage of 1 mg/kg; assay type: functional, Canis lupus familiaris
[12] = test system: Canis familiaris; assay: Total time in minutes elapsed from the initiation of the change until return to the pretest value of oxygen partial pressure in coronary sinus of anesthetized dog at intravenous dosage of 1 mg/kg; assay type: functional, Canis lupus familiaris
Outline: (§2)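 Open-chest anesthetized dogs given compound by intravenous injection. Coronary sinus PO2 was monitored, and duration was the total time in minutes from the onset of the change until return to the pretest value.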

[13] = test system: Canis familiaris; assay: Tested for the percent increase in aortic blood pressure (BP) in open chest anesthetized dog at intravenous dosage of 1.00 mg/kg; assay type: functional, Canis lupus familiaris, Artery; outline: as §1
[14] = Lethal dose in mice after intraperitoneal administration; assay type: toxicity, organism-based; conditions: mouse, in vivo, ip
Outline: (§3)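 Male and female mice, three per dose group, were given the compound by the stated route in increments of 0.5 log doses. The LD50 was estimated as an approximate value.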

[15] = test system: Canis familiaris; assay: Total time in minutes elapsed from the initiation of the change until return to the pretest value of heart rate in coronary sinus of anesthetized dog at intravenous dosage of 0.01 mg/kg; assay type: functional, Canis lupus familiaris
[16] = Lethal dose in mice after peroral administration; assay type: toxicity, organism-based; conditions: mouse, in vivo, po; outline: as §3
[17] = test system: Canis familiaris; assay: Total time in minutes elapsed from the initiation of the change until return to the pretest value of heart rate in coronary sinus of anesthetized dog at intravenous dosage of 0.001 mg/kg; assay type: functional, Canis lupus familiaris
[18] = test system: Canis familiaris; assay: Total time in minutes elapsed from the initiation of the change until return to the pretest value of oxygen partial pressure in coronary sinus of anesthetized dog at intravenous dosage of 0.001 mg/kg; assay type: functional, Canis lupus familiaris
[19] = test system: Canis familiaris; assay: Tested for percent increase in coronary sinus partial pressure of oxygen (PO2) in open chest anesthetized dog at intravenous dosage of 0.001 mg/kg; assay type: functional, Canis lupus familiaris
[20] = test system: Canis familiaris; assay: Total time in minutes elapsed from the initiation of the change until return to the pretest value of blood pressure in coronary sinus of anesthetized dog at intravenous dosage of 0.001 mg/kg; assay type: functional, Canis lupus familiaris
[21] = test system: Canis familiaris; assay: Tested for the percent increase in aortic blood pressure (BP) in open chest anesthetized dog at intravenous dosage of 0.001 mg/kg; assay type: functional, Canis lupus familiaris, Artery; outline: as §1
[22] = test system: Canis familiaris; assay: Total time in minutes elapsed from the initiation of the change until return to the pretest value of heart rate in coronary sinus of anesthetized dog at intravenous dosage of 9 mg/kg; assay type: functional, Canis lupus familiaris
[23] = test system: Canis familiaris; assay: tested for the percent increase in aortic blood pressure (BP) in open chest anesthetized dog at intravenous dosage of 9.00 mg/kg; assay type: functional, Canis lupus familiaris, Artery
Outline: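 Open-chest anesthetized dogs received intravenous doses. Aortic blood pressure was recorded as the change from control.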

[24] = test system: Canis familiaris; assay: tested for percent increase in coronary sinus partial pressure of oxygen (PO2) in open chest anesthetized dog at intravenous dosage of 9.00 mg/kg; assay type: functional, Canis lupus familiaris
[25] = test system: Canis familiaris; assay: Total time in minutes elapsed from the initiation of the change until return to the pretest value of oxygen partial pressure in coronary sinus of anesthetized dog at intravenous dosage of 9 mg/kg; assay type: functional, Canis lupus familiaris; outline: as §2
[26] = test system: Canis familiaris; assay: Total time in minutes elapsed from the initiation of the change until return to the pretest value of blood pressure in coronary sinus of anesthetized dog at intravenous dosage of 9 mg/kg; assay type: functional, Canis lupus familiaris
[27] = test system: Canis familiaris; assay: Total time in minutes elapsed from the initiation of the change until return to the pretest value of blood pressure in coronary sinus of anesthetized dog at intravenous dosage of 1.00 mg/kg; assay type: functional, Canis lupus familiaris
[28] = test system: Canis familiaris; assay: Tested for percent increase in coronary sinus partial pressure of oxygen (PO2) in open chest anesthetized dog at intravenous dosage of 1.00 mg/kg; assay type: functional, Canis lupus familiaris
[29] = test system: Canis familiaris; assay: Total time in minutes elapsed from the initiation of the change until return to the pretest value of oxygen partial pressure in coronary sinus of anesthetized dog at intravenous dosage of 0.01 mg/kg; assay type: functional, Canis lupus familiaris
[30] = test system: Canis familiaris; assay: Total time in minutes elapsed from the initiation of the change until return to the pretest value of blood pressure in coronary sinus of anesthetized dog at intravenous dosage of 0.01 mg/kg; assay type: functional, Canis lupus familiaris
[31] = test system: Canis familiaris; assay: Tested for percent increase in coronary sinus partial pressure of oxygen (PO2) in open chest anesthetized dog at intravenous dosage of 0.01 mg/kg; assay type: functional, Canis lupus familiaris
[32] = test system: Canis familiaris; assay: Tested for the percent increase in coronary sinus partial pressure of oxygen (PO2) in open chest anesthetized dog at intravenous dosage of 0.10 mg/kg; assay type: functional, Canis lupus familiaris; conditions: dose 0.1 mg/kg
[33] = test system: Canis familiaris; assay: Total time in minutes elapsed from the initiation of the change until return to the pretest value of blood pressure in coronary sinus of anesthetized dog at intravenous dosage of 10 mg/kg; assay type: functional, Canis lupus familiaris
[34] = test system: Canis familiaris; assay: Total time in minutes elapsed from the initiation of the change until return to the pretest value of heart rate in coronary sinus of anesthetized dog at intravenous dosage of 10 mg/kg; assay type: functional, Canis lupus familiaris
[35] = test system: Canis familiaris; assay: Tested for the percent increase in aortic blood pressure (BP) in open chest anesthetized dog at intravenous dosage of 10.00 mg/kg; assay type: functional, Canis lupus familiaris, Artery; outline: as §1
[36] = test system: Canis familiaris; assay: Tested for the percent increase in coronary sinus partial pressure of oxygen (PO2) in open chest anesthetized dog at intravenous dosage of 10.00 mg/kg; assay type: functional, Canis lupus familiaris
[37] = test system: Canis familiaris; assay: Total time in minutes elapsed from the initiation of the change until return to the pretest value of oxygen partial pressure in coronary sinus of anesthetized dog at intravenous dosage of 10 mg/kg; assay type: functional, Canis lupus familiaris; outline: as §2

Work on `CCCCNC(=O)[C@H]1OC(n2cnc3c(N)ncnc32)[C@H](O)[C@@H]1O` (some centres not stated) yielded a BP [1] of 5%, a Duration [2] of 30 min and a Duration [3] of 40 min. For the same compound, the Duration [4] was 40 min, the HR [5] was 16% and the PO2 [6] was 30%.
Work on `CCOCCNC(=O)[C@H]1OC(n2cnc3c(N)ncnc32)[C@H](O)[C@@H]1O` (some centres not stated) yielded a Duration [7] of 120 min, a Duration [8] of 6 min and a BP [9] of 8%. The PO2 [10] was 135%, the Duration [11] was 120 min and the Duration [12] was 120 min. The BP [13] was 15%, the Duration [3] was 1 min and the LD50 [14] was 50 mg/kg. The Duration [15] was 0 min and the LD50 [16] was greater than 1000 mg/kg.
For `CCNC(=O)[C@H]1OC(n2cnc3c(N)[n+]([O-])cnc32)[C@H](O)[C@@H]1O` (some centres not stated), the Duration [17] was 120 min, the Duration [18] was 120 min and the PO2 [19] was 37%. The Duration [20] was 120 min and the BP [21] was 27 mmHg.
With `Nc1ncnc2c1ncn2C1O[C@H](C(=O)NCC(O)COc2cccc3ccccc23)[C@@H](O)[C@H]1O` (some centres not stated) the Duration [22] was 12 min, the BP [23] was 8 mmHg and the PO2 [24] was 152%. For the same compound, the LD50 [14] was greater than 300 mg/kg, the Duration [25] was 18 min and the LD50 [16] was greater than 300 mg/kg. The Duration [26] was 7 min.
Compound `CN(C)C(=O)[C@H]1OC(n2cnc3c(N)ncnc32)[C@H](O)[C@@H]1O` (some centres not stated) has a Duration [7] of 0 min, a Duration [12] of 0 min and a Duration [27] of 0 min. It also gave a BP [13] of 0%, an LD50 [14] of 50 mg/kg and a PO2 [28] of 0%. It also gave an LD50 [16] of 1000 mg/kg.
For `CNC(=O)[C@H]1O[C@@H](n2cnc3c(N)ncnc32)[C@H](O)[C@@H]1O`, the Duration [29] was 14 min, the Duration [30] was 60 min and the PO2 [31] was 105%. The Duration [2] was 240 min, the Duration [3] was 240 min and the LD50 [14] was 5 mg/kg. It also gave a PO2 [32] of 215%, a Duration [15] of 240 min and an LD50 [16] of 20 mg/kg.
In the case of `CCN(CC)CCNC(=O)[C@H]1OC(n2cnc3c(N)ncnc32)[C@H](O)[C@@H]1O` (some centres not stated), the Duration [33] is reported as 22 min, the Duration [34] is reported as 60 min and the BP [35] is reported as 7%. It also gave a Duration [7] of 0 min, a PO2 [36] of 25% and a Duration [11] of 0 min. It also gave a Duration [12] of 6 min, a BP [13] of 0% and an LD50 [14] of 50 mg/kg. It also gave a PO2 [28] of 57%, a Duration [37] of 60 min and an LD50 [16] greater than 1000 mg/kg.
